Laboratory results taken from PubChem BioAssay AID624340 (The Scripps Research Institute Molecular Screening Center, 2012).
Values joined by “and” are separate entries in the source; they are usually repeats but may differ in a detail not shown here. Identical values can stand only once. Active and inactive are the calls of the source.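 Rule for the calls: active = IC50 at or below 10 µM; inactive = IC50 above 10 µM.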

Target: Insulin-degrading enzyme (Homo sapiens) (UniProt P14735)
Test: IDE inhibition with fluorogenic peptide, late-stage follow-up, artefact control for IDE inhibitor project, biochemical, FRET1 substrate, fluorescence, round 2 (AID 624340)
Details: recombinant WT IDE
Method in brief: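 Test system: recombinant WT IDE. Quantity: 1 nM IDE final. Reagent: FRET1 peptide substrate at 1 µM final. Benchmarks: DMSO-only wells as 100%, no-enzyme wells as 0%. Measured by: kinetic fluorescence intensity read at 385 nm emission, 335 nm excitation. Incubation: kinetic read every 2 min over 2 h, 22 °C.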

Sequence of Insulin-degrading enzyme (Homo sapiens) (P14735 whole entry, looked up): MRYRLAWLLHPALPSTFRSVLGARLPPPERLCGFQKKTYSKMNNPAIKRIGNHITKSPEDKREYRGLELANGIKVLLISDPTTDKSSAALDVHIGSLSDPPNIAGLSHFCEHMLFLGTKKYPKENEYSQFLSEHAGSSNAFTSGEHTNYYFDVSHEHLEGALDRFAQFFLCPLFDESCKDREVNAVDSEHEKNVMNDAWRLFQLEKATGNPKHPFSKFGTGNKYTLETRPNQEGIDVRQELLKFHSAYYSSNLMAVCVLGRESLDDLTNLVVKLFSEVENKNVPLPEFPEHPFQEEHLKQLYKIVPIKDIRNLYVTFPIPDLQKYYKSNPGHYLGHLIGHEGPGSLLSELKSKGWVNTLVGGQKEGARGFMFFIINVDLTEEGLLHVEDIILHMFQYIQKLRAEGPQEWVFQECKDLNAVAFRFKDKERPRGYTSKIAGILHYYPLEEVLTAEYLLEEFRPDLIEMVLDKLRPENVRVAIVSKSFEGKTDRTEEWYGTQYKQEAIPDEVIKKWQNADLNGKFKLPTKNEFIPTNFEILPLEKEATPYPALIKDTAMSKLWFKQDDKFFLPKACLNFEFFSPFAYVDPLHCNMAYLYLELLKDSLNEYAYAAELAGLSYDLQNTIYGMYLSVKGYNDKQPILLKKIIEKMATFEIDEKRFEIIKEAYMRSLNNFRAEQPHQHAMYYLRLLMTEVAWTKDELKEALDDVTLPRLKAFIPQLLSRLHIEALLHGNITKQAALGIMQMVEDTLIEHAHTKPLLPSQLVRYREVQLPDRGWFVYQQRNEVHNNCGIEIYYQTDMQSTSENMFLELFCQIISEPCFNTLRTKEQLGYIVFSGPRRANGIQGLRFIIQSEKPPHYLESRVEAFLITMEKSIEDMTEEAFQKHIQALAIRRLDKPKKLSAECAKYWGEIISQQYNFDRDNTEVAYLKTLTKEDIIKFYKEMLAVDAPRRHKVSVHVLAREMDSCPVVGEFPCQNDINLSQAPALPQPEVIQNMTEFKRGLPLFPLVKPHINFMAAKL

Compound	IC50
Cc1ccc(-c2nnc(SCc3nc4ccccc4[nH]3)n2Cc2ccco2)cc1	> 100 µM (inactive)
COc1ccc(C(=O)N2CCN(C(=O)CCc3c[nH]c4ccccc34)CC2)cc1OC	> 100 µM (inactive)
Clc1ccc(COCc2nnc(SCc3nc4ccccc4[nH]3)n2Cc2ccco2)cc1	> 100 µM (inactive)
COc1cccc(C(=O)N2CCN(C(=O)C3COc4ccccc4O3)CC2)c1 (stereo not given)	inactive
c1ccc(-c2nnc(SCc3nc4ccccc4[nH]3)n2Cc2ccco2)cc1	> 100 µM (inactive)
O=C(c1ccc2nc(C(F)(F)F)[nH]c2c1)N1CCN(C(=O)C2COc3ccccc3O2)CC1 (stereo not given)	inactive
O=C(c1ccc(OCC2CCCO2)cc1)N1CCN(C(=O)C2COc3ccccc3O2)CC1 (stereo not given)	> 100 µM (inactive)
O=C(c1ccc(Oc2ccc(F)cc2)cc1)N1CCN(C(=O)C2COc3ccccc3O2)CC1 (stereo not given)	> 100 µM (inactive)
COc1ccc(C(=O)N2CCN(C(=O)COc3ccc(C)cc3)CC2)cc1OC	> 100 µM (inactive)
O=C(c1ccc(Oc2ccccc2)cc1)N1CCN(C(=O)C2COc3ccccc3O2)CC1 (stereo not given)	> 100 µM (inactive)
COc1ccc(OCC(=O)N2CCN(C(=O)c3ccc(OC)c(OC)c3)CC2)cc1	> 100 µM (inactive)
Cc1ccc(COCc2nnc(SCc3nc4ccccc4[nH]3)n2Cc2ccco2)cc1	> 100 µM (inactive)
COc1cc(C(=O)N2CCN(C(=O)C3COc4ccccc4O3)CC2)cc(Cl)c1OC (stereo not given)	> 100 µM (inactive)
COc1ccc(C(=O)N2CCN(C(=O)COc3ccc(Cl)cc3)CC2)cc1OC	> 100 µM (inactive)
CCOc1ccc(C(=O)N2CCN(C(=O)C3COc4ccccc4O3)CC2)cc1 (stereo not given)	> 100 µM (inactive)
c1coc(Cn2c(SCc3nc4ccccc4[nH]3)nnc2-c2cnccn2)c1	> 100 µM (inactive)
COc1ccc(C(=O)N2CCN(C(=O)COc3ccccc3)CC2)cc1OC	> 100 µM (inactive)
Cc1nc(COc2ccc(C(=O)N3CCN(C(=O)C4COc5ccccc5O4)CC3)cc2)cs1 (stereo not given)	> 100 µM (inactive)
COc1ccc(C(=O)N2CCN(C(=O)C3CC(=O)N(c4ccccc4)C3)CC2)cc1OC (stereo not given)	> 100 µM (inactive)
CC(=O)Nc1ccccc1C(=O)N1CCN(C(=O)C2COc3ccccc3O2)CC1 (stereo not given)	inactive
c1coc(Cn2c(SCc3nc4ccccc4[nH]3)nnc2-c2ccco2)c1	> 100 µM (inactive)
c1ccc(-c2nnc(SCc3nc4ccccc4[nH]3)n2Cc2ccco2)nc1	> 100 µM (inactive)
COc1ccc(C(=O)N2CCN(C(=O)C3COc4ccccc4O3)CC2)cc1 (stereo not given)	5.89 µM and > 100 µM (inactive)
COc1ccc(C(=O)N2CCN(C(=O)C(c3ccccc3)c3ccccc3)CC2)cc1OC	> 100 µM (inactive)
c1coc(Cn2c(SCc3nc4ccccc4[nH]3)nnc2-c2cccs2)c1	> 100 µM (inactive)
